# Experimental data: PMC4229952 (Molecular cancer therapeutics, 2014)
# Ends that are not written are not given here. Peptide text beside a SMILES is read from it. * marks the point of attachment. Palmitoyl = CCCCCCCCCCCCCCCC(=O)*; Myristoyl = CCCCCCCCCCCCCC(=O)*
# T1: recombinant GIPC PDZ (Homo sapiens, UniProt O14908)
# T1 sequence (O14908 133-213 limits assumed): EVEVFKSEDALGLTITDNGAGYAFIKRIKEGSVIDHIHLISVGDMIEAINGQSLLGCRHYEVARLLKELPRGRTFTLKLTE
# T2: Endoglin C-terminal peptide AP1013 (N-myristoyl-PCSTSSMA) (Homo sapiens)
# T2 chain: Myristoyl-PCSTSSMA
# B1: GIPC PDZ domain PDZ (protein)
# chain: T1 sequence (O14908 133-213 limits assumed)
# How the values were obtained:
# recombinant GIPC PDZ = target: T1, recombinant GIPC PDZ; test: Surface plasmon resonance binding to recombinant GIPC PDZ
# Method in brief: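 Recombinant GIPC PDZ was amine-coupled to a CM5 chip with NHS/EDC at pH 5.5, the optimum found by pH scouting. Lipidated peptide analyte was diluted in HBS-EP from 10×Kd to 0.1×Kd. Runs used the instrument's kinetic/affinity workflow, and Kd was derived from sensorgram analysis.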
# ASPC-1 cells = test: Thymidine incorporation; format: cell-based, human; details: for anti-proliferative activity, screening of lipidated peptides: ASPC-1 cells, [3H] thymidine incorporation, Figure 3A
# Method in brief: (§1)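 About 2×10⁴ cells per well in 24-well plates were cultured with peptides, including a palmitoylated scrambled-sequence control, for the indicated time. Media were RPMI-1640 with 10% FBS for ASPC-1 and DMEM with 10% FBS for MiaPaca-2. [³H]thymidine was then added for 4 h. Cells were washed in ice-cold PBS, fixed in chilled methanol and lysed in 0.1 N NaOH, and TCA-precipitable radioactivity was counted. Error bars are SD; t-test.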
# [1] = tested on: Endoglin-GIPC interaction; test: Immunoprecipitation of endoglin-GIPC interaction; format: cell-based, human; details: ASPC-1 and MiaPaca-2 cell lines, Figure 3B
# Smad-1/5 phosphorylation = test: Western blot of Smad phosphorylation and expression; format: cell-based, human; details: Figure 5B
# Method in brief: (§2)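 Whole-cell lysates were made in NP-40 buffer with protease and phosphatase inhibitors and cleared at 12,000 rpm for 10 min at 4 °C. Proteins were separated by SDS-PAGE, transferred to PVDF, immunoblotted and detected by chemiluminescence. Cells were harvested at 70–80% confluence.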
# [2] = tested on: Id-1, E-cadherin expression; test: Western blot of differentiation markers; format: cell-based, human; details: Figure 6B
# Method in brief: as §2
# MiaPaca-2 cells = test: Thymidine incorporation; format: cell-based, human; details: MiaPaca-2, AP1063 as control, Figure 3D
# Method in brief: as §1
# [3] = tested on: subcutaneous ASPC-1 tumor; test: Subcutaneous ASPC-1 tumor model, intratumoral peptide injection; format: in vivo, SCID mice; details: subcutaneous ASPC-1 model, compared to AP1063, Supplementary Figure S2
# Method in brief: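 Male SCID mice aged 6–8 weeks received 5×10⁶ ASPC-1 cells in 100 μl PBS subcutaneously in the right flank. After 9 days they were randomized (n=7 per group) to daily intratumoral peptide at 500 μg/mouse/day in PBS containing 80% DMSO for 3 weeks; comparator was a scrambled palmitoylated peptide. Tumors were fixed in 10% neutral buffered formalin for 24 h, paraffin-embedded and immunostained (DAB, hematoxylin counterstain). t-test.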
# [4] = target: T2, Endoglin C-terminal peptide AP1013 …; test: SPR
molecule,measurement,setting,value
"CCCCCCCCCCCCCC(=O)N1CCC[C@H]1C(=O)N[C@@H](CS)C(=O)N[C@@H](CO)C(=O)N[C@H](C(=O)N[C@@H](CO)C(=O)N[C@@H](CO)C(=O)N[C@@H](CCSC)C(=O)N[C@@H](C)C(=O)O)[C@@H](C)O [AP1013, Myristoyl-PCSTSSMA] (Myristoyl-PCSTSSMA-OH)",Kd,recombinant GIPC PDZ,7.1 ± 2.8 µM
myristoyl-PCSTSS[K(εN-benzoyl)]A [AP1035],"anti-proliferative activity, screening of lipidated peptides",ASPC-1 cells,not superior to the corresponding non-modified AP1013
Ac-PCSTSSMA [AP1030],"anti-proliferative activity, screening of lipidated peptides",ASPC-1 cells,ineffective
Palmitoyl-PCSTSSMA [AP1032],inhibition of endoglin-GIPC interaction,[1],effectively inhibited endoglin-GIPC interaction
same,inhibition of proliferation,"ASPC-1 cells; ASPC-1, AP1063 as control, Figure 3C",inhibited proliferation
same,"anti-proliferative activity, screening of lipidated peptides",ASPC-1 cells,highest anti-proliferative activity
same,Smad-1/5 phosphorylation,Smad-1/5 phosphorylation,clearly inhibits
same,expressions of Smad1 and Smad 2,Smad-1/5 phosphorylation,also inhibited
same,Id-1 expression,"[2]; ASPC-1 and MiaPaca-2, 100 μmol/L peptide",inhibited Id-1 expression
same,E-cadherin expression,"[2]; Western blot, 100 μmol/L peptide",did not significantly increase
same,inhibition of proliferation,MiaPaca-2 cells,inhibited proliferation
same,microvessel density (MVD),[3],significant decrease in MVD
same,necrotic area,[3],increased necrotic area
myristoyl-PCST[K(εN-benzoyl)]SMA [AP1036],"anti-proliferative activity, screening of lipidated peptides",ASPC-1 cells,not superior to the corresponding non-modified AP1013
Palmitoyl-SMTSCAPS [AP1063],inhibition of endoglin-GIPC interaction,[1],could not
B1,Kd,[4],7.1 µM
